Only some compounds are listed: those with a hit (about 2.5% of all), similar ones and a draw of the others.
SENP8 block-1: SENP8 (human) protease inhibition; recombinant SENP8, Nedd8 substrate fluorescence; Q96LD8; actives 0.64% (n = 360,000); inhibition, % at 20 µM; in the data active means inhibition mostly above about 40%, no sharp cut-off; inactive means mostly below about 27%
Target sequence (Q96LD8 whole entry, looked up): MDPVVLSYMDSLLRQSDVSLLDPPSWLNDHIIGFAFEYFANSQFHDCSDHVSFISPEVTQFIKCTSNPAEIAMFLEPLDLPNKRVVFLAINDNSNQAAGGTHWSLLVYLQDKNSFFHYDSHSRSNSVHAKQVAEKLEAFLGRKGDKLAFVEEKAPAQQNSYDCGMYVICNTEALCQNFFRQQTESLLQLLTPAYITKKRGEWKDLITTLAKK
SENP6 block: SENP6 protease inhibition; Q9GZR1; Recombinant SENP6 catalytic domain, aminoluciferin luminescence; inhibition, % at 10 µM; actives 1.8% (n = 330,000);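 active means inhibition above about 50% at the single tested dose, limit read from the data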;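 further: plate controls were DMSO wells with enzyme for no effect and DMSO wells lacking enzyme for full effect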
SENP1 inh: SENP1 (human) catalytic domain inhibition. recombinant SENP1 catalytic domain, CyPet-SUMO1-YPet FRET cleavage. inhibition, % at 10 µM. Q9P0U3. actives 0.21% (n = 360,000);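 active means inhibition at least 30% at 10 µM, raw YFP signal under a set limit, fluorescence ratio 0.5 to 1.5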;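 further: 0% = enzyme with DMSO and 100% = no enzyme wells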
Target sequence (Q9P0U3 419-644 limits assumed): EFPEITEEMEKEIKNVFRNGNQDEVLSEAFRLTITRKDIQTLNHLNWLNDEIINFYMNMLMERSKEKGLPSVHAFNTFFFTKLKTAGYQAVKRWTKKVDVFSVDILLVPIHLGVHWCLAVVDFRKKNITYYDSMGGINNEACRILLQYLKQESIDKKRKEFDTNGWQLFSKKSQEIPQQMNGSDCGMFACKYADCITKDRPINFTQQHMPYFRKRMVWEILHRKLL
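Test system: recombinant human SENP1 catalytic domain, His6-tagged / Medium: pH 8 Tris buffer with EDTA, NaCl, BME, BSA, NP40, catalase / Also added: SUMO1 FRET substrate flanked by Cypet and Ypet, 25 nM / Times: 50 min reaction at room temperature / Signal: FRET, CFP and YFP emission / Control set: no-enzyme low control and enzyme-plus-DMSO high control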
SENP8 block-2: inhibitors of human SENP8 protease. Q96LD8. purified SENP8, Z-RLRGG-aminoluciferin cleavage, luminescence. inhibition, % at 10 µM. actives 1.2% (n = 330,000); in the data active means inhibition above about 50%
SENP7 block: SENP7 protease inhibition; Q9BQF6; recombinant SENP7, Z-RLRGG-aminoluciferin luminescence, 40 min; inhibition, % at 5 µM; actives 1.5% (n = 330,000); AID 434973;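 active means inhibition above about 50% at the single test dose, limit read from the data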;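 further: plate controls were DMSO with enzyme for no effect and no enzyme buffer wells for full effect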
SENP8 conf: SENP8 (human) inhibition, single concentration confirmation; shares compounds with SENP8 block-1; purified SENP8, Nedd8-AMC/pro-Nedd8 cleavage fluorescence, 30 min; inhibition, % at 25 µM; actives 15% (n = 1,400); AID 624319; in the data active means inhibition mostly above about 39%, no sharp cut-off; inactive means mostly below about 34%
Active calls of the source: *; · = not tested or not shown.

SMILES | SENP8 block-1 | SENP6 block | SENP1 inh | SENP8 block-2 | SENP7 block | SENP8 conf
CCCCn1c(N)c(N(CCOC)C(=O)c2ccc(COc3ccccc3)o2)c(=O)[nH]c1=O | 4 | -8 | -2 | -6 | -3 | ·
O=C1CC(N(O)c2ccccc2)C(=O)N1c1cc(Cl)cc(Cl)c1 (centres undefined) | 44* | -6 | -1 | -11 | -1 | 17
CCOc1ccc(NS(=O)(=O)c2ccc(Cl)c(N=Nc3c(O)[nH]c(=S)[nH]c3=O)c2)cc1Br | 40* | · | 1 | · | · | 30
CN(C)/C=C/C=C1C(=O)CCCC1=O | 49* | -6 | -1 | -9 | -6 | 6
O=C(Nc1nccs1)c1cc(-c2ccccc2)nn1-c1ccccc1 | -62 | 7 | -1 | -5 | 1 | ·
CCOc1ccc2c(c1)C(C)=CC(C)(C)N2S(=O)(=O)c1ccc(F)cc1 | 19 | 13 | 0 | 7 | 5 | ·
FC(F)(F)c1ccc(-c2nc3ccccc3s2)cc1 | -27 | · | 1 | · | · | ·
CN(C)S(=O)(=O)c1cccc(NC(=O)CCc2nc3cc(S(=O)(=O)N4CCOCC4)ccc3n2C)c1 | -37 | -1 | -79 | 4 | 4 | ·
CS(=O)(=O)N1CCN(c2ccc([N+](=O)[O-])c(NCc3ccccc3)c2)CC1 | 45* | -4 | 0 | -9 | -13 | 23
O=C(O/N=C\c1ccc(N2CCCCC2)c([N+](=O)[O-])c1)c1cccc(Cl)c1 | 59* | 1 | 1 | -1 | 7 | 15
COc1ccc(C=CC(=O)c2ccc([N+](=O)[O-])cc2)cc1 | 5 | · | 6 | · | · | ·
O=C(O)c1cccc2c1C(=O)c1ccccc1-2 | 13 | -9 | 1 | 1 | 0 | ·
O=C(N/N=C/c1ccc[nH]1)c1ccccc1OCc1ccc(F)cc1 | -272 | 4 | -12 | 9 | -2 | ·
Cc1nc2ccccc2n1CC(O)COCC1CC=CCC1 (centres undefined) | 43* | -1 | 1 | -3 | -2 | -5
O=C(CCS(=O)(=O)c1cccc2nonc12)NCCc1ccccc1 | 41* | 8 | 2 | 1 | 11 | 12
CCSc1nnc(NC(=O)c2cccnc2)s1 | 10 | 11 | 0 | 0 | 16 | ·
Cc1nc2c(O)c3c(c(O)c2nc1C)C1C=CC3CC1 | 42* | · | 0 | · | · | 7
COc1ccc(Cc2nnc(SC(C)C(=O)Nc3ccc(F)cc3Cl)o2)cc1 (centres undefined) | 2 | -7 | -1 | 0 | 10 | ·
COc1ccc(C(=O)c2c[nH]c(C(=O)N=CN(C)C)c2)cc1 | -3 | 2 | -2 | 3 | 16 | ·
COCCN(C(=O)COC(=O)CCS(=O)(=O)c1ccccc1)c1c(N)n(Cc2ccccc2)c(=O)[nH]c1=O | -19 | 6 | -2 | 4 | -1 | ·
O=c1ccc(Br)c[nH]1 | 42* | 11 | 2 | 10 | 14 | 22
N#CC1=C(N)Oc2c(oc(CO)cc2=O)C1c1cccs1 (centres undefined) | 45* | 22 | 0 | 0 | 4 | 30
COc1nc(/C=C/N(C)C)c([N+](=O)[O-])c(OC)n1 | 43* | 0 | 1 | 4 | -2 | 19
CCN(CC)c1ccc(N2C(=NC(=O)C3CC3)SC3CS(=O)(=O)CC32)cc1 (centres undefined) | -1 | 2 | 2 | 1 | -16 | ·
Cc1cc(NC(=O)COC(=O)c2c(C)nn(-c3ccccc3)c2C)no1 | 14 | 2 | 0 | 7 | 7 | ·
SMILES | SENP8 block-1 | SENP6 block | SENP1 inh | SENP8 block-2 | SENP7 block | SENP8 conf
Cc1[nH]nc(N2CCCCC2)c1[N+](=O)[O-] | 44* | -5 | 1 | 1 | 5 | 6
O=C(NCCOc1ccccc1F)c1ccc2c(=O)n3c(nc2c1)CCC3 | -413 | -1 | -9 | -5 | 18 | ·
CCCc1ccc(OC(=O)c2cccs2)cc1 | 16 | 32 | 3 | -4 | 42 | ·
CC(=O)Nc1ccc(NC(=O)COc2cc(O)c3c(c2)OC(C)(C)CC3=O)cc1 | 41* | -8 | 0 | -8 | 5 | 12
COC(=O)c1ccc(C)cc1C1CN=NC12Cc1cc(C)ccc1C2=O (centres undefined) | 57* | · | 0 | · | · | 33
Cc1ccc(C(=O)O/N=C\c2ccc(N3CCCCC3)c([N+](=O)[O-])c2)cc1 | 48* | -13 | 8 | 3 | -6 | 13
O=C(NC1CCCC1)C(c1cccs1)N(Cc1ccco1)C(=O)c1csnn1 (centres undefined) | 40* | -10 | 1 | 5 | 6 | 4
Cc1ccc(C)c(OCCC(=O)N2CCN(S(=O)(=O)c3ccc([N+](=O)[O-])cc3)CC2)c1 | 12 | 0 | 4 | 6 | -3 | ·
O=C(C[n+]1cc(-c2ccccc2)n2c1CCCCC2)c1ccc(Br)cc1 | 46* | -16 | -1 | -4 | 6 | 10
COc1cccc2sc3ccc(NCCC4CCCN4C)cc3c(=O)c12 (centres undefined) | 9 | -8 | -5 | -21 | 12 | ·
O=c1oc2ccccc2nc1/C=C(O)/C=C/c1ccc(F)cc1 | 47* | 2 | -17 | -4 | 5 | -3
Cc1[nH][nH]c(=O)c1C(c1cc(Br)ccc1O)c1c(C)[nH][nH]c1=O | 42* | 15 | -3 | 4 | 4 | 39
O=C(CSc1nc2ccccc2s1)N/N=C/c1ccc(C(=O)O)cc1 | 1 | -7 | 2 | -6 | -4 | ·
COc1ccc(N2C(=O)CC(Nc3cccc([N+](=O)[O-])c3)C2=O)cc1 (centres undefined) | 47* | 6 | 4 | -8 | 8 | 29
CC(=NOC(=O)c1ccc(Cl)cc1)c1nccs1 | 1 | · | 4 | · | · | ·
CC(Sc1ccsc1[N+](=O)[O-])C(=O)NCCc1ccc(Cl)cc1 (centres undefined) | 42* | 8 | 1 | 5 | -1 | 15
CCOC(=O)/C(C#N)=C1/C=Cc2ccccc2N1CC | 41* | -8 | 0 | 5 | 2 | 18
CCNC(=S)N1CCNC(=O)C1CC(=O)OC (centres undefined) | 20 | 2 | 1 | -11 | -6 | ·
O=C(Oc1ccc[nH]c1=O)C1CC1 | 0 | · | 1 | · | · | ·
Nc1cc(N)cc(C(=O)c2ccccc2)c1 | 43* | · | 1 | · | · | 77*
CCOc1ccc(C(c2c(C)[nH][nH]c2=O)c2c(C)[nH][nH]c2=O)cc1OC | 54* | -3 | 1 | -2 | 10 | 35
CCCCC(=O)Nc1cc2nn(-c3ccc(OC)cc3)nc2cc1C | -320 | -50 | 3 | -3 | -11 | ·
Cc1nnc(SCC(=O)Nc2ccc([N+](=O)[O-])cc2)n1CC1CCCO1 (centres undefined) | 10 | 10 | 0 | 1 | -8 | ·
CCS(=O)(=O)N1CCN(c2ccc([N+](=O)[O-])c(NC(C)c3ccccc3)c2)CC1 (centres undefined) | 60* | -1 | 3 | 0 | 2 | 1
CCN(CC)CCCOC(=O)C(c1ccccc1)c1ccccc1 | 62* | -14 | 0 | 4 | 3 | 18
CCOc1ccccc1NC1=C(Cl)C(=O)N(Cc2ccccc2)C1=O | 41* | -12 | 2 | -4 | -9 | 17

Assay outcomes from PubChem.
